# Source: ChEMBL document CHEMBL5329147, “Synthesis of tryptanthrin appended dispiropyrrolidine oxindoles and their antibacterial evaluation” (RSC Med Chem, 2023)
# Assays:
# Type in all cases: functional
# Staphylococcus aureus [1] = assay: Antibacterial activity against Staphylococcus aureus ATCC 29213 assessed as bacterial growth inhibition incubated for 18 to 24 hrs by broth microdilution method; conditions: time 18-24 hrs
# Summary of the method: (§1)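 CLSI broth microdilution. Overnight starter cultures (single colony, MHBII, 37 °C, shaking 18–24 h) were diluted by OD600 to 10^6 CFU/mL in MHBII. Two-fold dilutions from […] were made from 10 mg/mL DMSO stocks, then incubated 37 °C for 18-24 h. The MIC was the lowest concentration with no visible growth. Three independent runs, duplicate samples.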
# Acinetobacter baumannii = assay: Antibacterial activity against Acinetobacter baumannii BAA-1605 assessed as bacterial growth inhibition incubated for 18 to 24 hrs by broth microdilution method; conditions: time 18-24 hrs; summary of the method: as §1
# Pseudomonas aeruginosa = assay: Antibacterial activity against Pseudomonas aeruginosa ATCC 27853 assessed as bacterial growth inhibition incubated for 18 to 24 hrs by broth microdilution method; conditions: time 18-24 hrs; summary of the method: as §1
# Escherichia coli = assay: Antibacterial activity against Escherichia coli ATCC 25922 assessed as bacterial growth inhibition incubated for 18 to 24 hrs by broth microdilution method; conditions: time 18-24 hrs; summary of the method: as §1
# Klebsiella pneumoniae = assay: Antibacterial activity against Klebsiella pneumoniae BAA 1705 assessed as bacterial growth inhibition incubated for 18 to 24 hrs by broth microdilution method; conditions: time 18-24 hrs; summary of the method: as §1
# Staphylococcus aureus [2] = assay: Antibacterial activity against methicillin sensitive Staphylococcus aureus ATCC 29213 assessed as bacterial growth inhibition incubated for 18 to 24 hrs by broth microdilution method; conditions: time 18-24 hrs
# Summary of the method: (§2)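 CLSI broth microdilution in MHBII; overnight starter cultures (single MHA colony, 37 °C, shaking) adjusted by OD600 to 10^6 CFU/mL. Compounds from DMSO stocks (10 mg/mL), two-fold series 64–0.5 mg/L. Incubation 37 °C, 18-24 h. MIC = lowest concentration with no visible growth. Three independent determinations, each in duplicate.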
# Staphylococcus aureus [3] = assay: Antibacterial activity against methicillin resistant Staphylococcus aureus NRS 119 assessed as bacterial growth inhibition incubated for 18 to 24 hrs by broth microdilution method; conditions: time 18-24 hrs; summary of the method: as §2
# Staphylococcus aureus [4] = assay: Antibacterial activity against methicillin resistant Staphylococcus aureus NRS 129 assessed as bacterial growth inhibition incubated for 18 to 24 hrs by broth microdilution method; conditions: time 18-24 hrs; summary of the method: as §2
# Staphylococcus aureus [5] = assay: Antibacterial activity against methicillin resistant Staphylococcus aureus NRS 186 assessed as bacterial growth inhibition incubated for 18 to 24 hrs by broth microdilution method; conditions: time 18-24 hrs; summary of the method: as §2
# Staphylococcus aureus [6] = assay: Antibacterial activity against methicillin resistant Staphylococcus aureus NRS 191 assessed as bacterial growth inhibition incubated for 18 to 24 hrs by broth microdilution method; conditions: time 18-24 hrs; summary of the method: as §2
# Staphylococcus aureus [7] = assay: Antibacterial activity against methicillin resistant Staphylococcus aureus NRS 192 assessed as bacterial growth inhibition incubated for 18 to 24 hrs by broth microdilution method; conditions: time 18-24 hrs; summary of the method: as §2
# Staphylococcus aureus [8] = assay: Antibacterial activity against methicillin resistant Staphylococcus aureus NRS 193 assessed as bacterial growth inhibition incubated for 18 to 24 hrs by broth microdilution method; conditions: time 18-24 hrs; summary of the method: as §2
# Staphylococcus aureus [9] = assay: Antibacterial activity against methicillin resistant Staphylococcus aureus NRS 194 assessed as bacterial growth inhibition incubated for 18 to 24 hrs by broth microdilution method; conditions: time 18-24 hrs; summary of the method: as §2
# Staphylococcus aureus [10] = assay: Antibacterial activity against methicillin resistant Staphylococcus aureus NRS 198 assessed as bacterial growth inhibition incubated for 18 to 24 hrs by broth microdilution method; conditions: time 18-24 hrs; summary of the method: as §2
# Staphylococcus aureus [11] = assay: Antibacterial activity against vancomycin resistant Staphylococcus aureus […] 4 assessed as bacterial growth inhibition incubated for 18 to 24 hrs by broth microdilution method; conditions: time 18-24 hrs; summary of the method: as §2
# Staphylococcus aureus [12] = assay: Antibacterial activity against vancomycin resistant Staphylococcus aureus […] 12 assessed as bacterial growth inhibition incubated for 18 to 24 hrs by broth microdilution method; conditions: time 18-24 hrs; summary of the method: as §2
# Staphylococcus aureus [13] = assay: Synergistic antibacterial activity against Staphylococcus aureus ATCC 29213 assessed as bacterial growth inhibition incubated for 24 hrs in presence of (S)-8''-Bromo-1-ethyl-1'-methyl-2,12''-dioxo-12''H-dispiro[indoline-3,4'-pyrrolidine-2',6''-indolo[2,1-b]quinazoline]-3',3'-dicarbonitrile by checkerboard assay
# Summary of the method: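 Checkerboard in 96-well plates: two-fold serial dilutions, one agent along abscissa, partner antibiotic along ordinate. Wells received ~10⁵ CFU/mL S. aureus ATCC 29213 in MHBII. Incubation 37 °C, 24 h. ΣFIC = FIC A + FIC B, each FIC being combination MIC divided by MIC alone.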
# Staphylococcus aureus [14] = assay: Bactericidal activity against Staphylococcus aureus ATCC 29213 assessed as reduction in bacterial load at 10 times of MIC incubated for 24 hrs by time kill analysis; parameters: scale not given: the % may be the effect or the level left
# Summary of the method: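 Time-kill assay. ~10^6 CFU/mL in MHBII was exposed to 1X and 10X MIC, 37 °C with shaking for 24 h. Samples were taken at 0, 1, 6 and 24 h, serially diluted in PBS, plated on MHA and incubated 37 °C 18–20 h. Colonies were counted as CFU/mL survivors. Three repeats in duplicate; mean plotted.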
# [15] = Staphylococcus aureus, ATCC 29213, read-out: MIC
MIC (Acinetobacter baumannii),MIC (Pseudomonas aeruginosa),MIC (Escherichia coli),MIC (Klebsiella pneumoniae),Structure (SMILES),MIC (Staphylococcus aureus [1]; [15]),MIC (Staphylococcus aureus [11]),MIC (Staphylococcus aureus [12]),MIC (Staphylococcus aureus [13]),further results
> 64 µg/mL,> 64 µg/mL,> 64 µg/mL,> 64 µg/mL,CN1C(=O)[C@@]2(CN(C)C3(c4ccccc4-n4c3nc3ccccc3c4=O)C2(C#N)C#N)c2ccccc21 (some centres not stated),8 µg/mL,,,,
> 64 µg/mL,> 64 µg/mL,> 64 µg/mL,> 64 µg/mL,CCN1C(=O)[C@]2(c3ccccc31)C(Cc1ccccc1)NC1(c3cc(Br)ccc3-n3c1nc1ccccc1c3=O)C2(C#N)C#N (some centres not stated),0.25 µg/mL,,,,
,,,,CN[C@H](CC(C)C)C(=O)N[C@H]1C(=O)N[C@@H](CC(N)=O)C(=O)N[C@H]2C(=O)N[C@H]3C(=O)N[C@H](C(=O)N[C@H](C(=O)O)c4cc(O)cc(O)c4-c4cc3ccc4O)[C@H](O)c3ccc(c(Cl)c3)Oc3cc2cc(c3O[C@@H]2O[C@H](CO)[C@@H](O)[C@H](O)[C@H]2O[C@H]2C[C@](C)(N)[C@H](O)[C@H](C)O2)Oc2ccc(cc2Cl)[C@H]1O [VANCOMYCIN],,> 64 µg/mL,> 64 µg/mL,,Activity (Staphylococcus aureus [14]): 100%
,,,,C[C@@H](O)[C@H]1C(=O)N2C(C(=O)O)=C(S[C@@H]3CN[C@H](C(=O)N(C)C)C3)[C@H](C)[C@H]12 [MEROPENEM],0.063 µg/mL,64 µg/mL,8 µg/mL,0.63 µg/mL,MIC (Staphylococcus aureus [2]): 0.125 µg/mL; MIC (Staphylococcus aureus [3]): 64 µg/mL; MIC (Staphylococcus aureus [4]): 4 µg/mL; MIC (Staphylococcus aureus [5]): 8 µg/mL; MIC (Staphylococcus aureus [6]): 64 µg/mL; MIC (Staphylococcus aureus [7]): 8 µg/mL; MIC (Staphylococcus aureus [8]): 64 µg/mL; MIC (Staphylococcus aureus [9]): 1 µg/mL; MIC (Staphylococcus aureus [10]): 64 µg/mL
,,,,CCCCCCCCCC(=O)N[C@@H](Cc1c[nH]c2ccccc12)C(=O)N[C@H](CC(N)=O)C(=O)N[C@@H](CC(=O)O)C(=O)N[C@@H]1C(=O)NCC(=O)N[C@@H](CCCN)C(=O)N[C@@H](CC(=O)O)C(=O)N[C@H](C)C(=O)N[C@@H](CC(=O)O)C(=O)NCC(=O)N[C@H](CO)C(=O)N[C@@H]([C@H](C)CC(=O)O)C(=O)N[C@@H](CC(=O)c2ccccc2N)C(=O)O[C@@H]1C,1 µg/mL,,,1 µg/mL,
> 64 µg/mL,> 64 µg/mL,> 64 µg/mL,> 64 µg/mL,CCN1C(=O)[C@@]2(CN(C)C3(c4cc(I)ccc4-n4c3nc3ccc(Cl)cc3c4=O)C2(C#N)C#N)c2ccccc21 (some centres not stated),1 µg/mL,,,,
,,,,CO[C@H]1/C=C/O[C@@]2(C)Oc3c(C)c(O)c4c(O)c(c(/C=N/N5CCN(C)CC5)c(O)c4c3C2=O)NC(=O)/C(C)=C\C=C\[C@H](C)[C@H](O)[C@@H](C)[C@@H](O)[C@@H](C)[C@H](OC(C)=O)[C@@H]1C [RIFAMPIN],0.008 µg/mL,,,0.008 µg/mL,
,,,,CN(C)c1ccc(O)c2c1C[C@H]1C[C@H]3[C@H](N(C)C)C(O)=C(C(N)=O)C(=O)[C@@]3(O)C(O)=C1C2=O [MINOCYCLINE],0.125 µg/mL,,,0.125 µg/mL,

Structure (SMILES),MIC (Acinetobacter baumannii),MIC (Pseudomonas aeruginosa),MIC (Escherichia coli),MIC (Klebsiella pneumoniae),MIC (Staphylococcus aureus [1]; [15]),MIC (Staphylococcus aureus [11]),MIC (Staphylococcus aureus [12]),MIC (Staphylococcus aureus [13]),further results
C[C@H]1COc2c(N3CCN(C)CC3)c(F)cc3c(=O)c(C(=O)O)cn1c23 [LEVOFLOXACIN ANHYDROUS],,,,64 µg/mL,0.125 µg/mL,> 64 µg/mL,32 µg/mL,0.125 µg/mL,MIC (Staphylococcus aureus [1]): 0.25 µg/mL; MIC (Staphylococcus aureus [2]): 0.125 µg/mL; MIC (Staphylococcus aureus [3]): 16 µg/mL; MIC (Staphylococcus aureus [4]): 0.25 µg/mL; MIC (Staphylococcus aureus [5]): 4 µg/mL; MIC (Staphylococcus aureus [6]): 16 µg/mL; MIC (Staphylococcus aureus [7]): 4 µg/mL; MIC (Staphylococcus aureus [8]): 32 µg/mL; MIC (Staphylococcus aureus [9]): 0.125 µg/mL; MIC (Staphylococcus aureus [10]): 32 µg/mL
